# Test results: article PMC6045484 (ACS Omega, 2018)
# Tests used:
# [1] = system: CQ-sensitive (CQS) and CQ-resistant (CQR) strains; details: strain not stated ref 11; cited from earlier work
# P. falciparum (D6) = test: in vitro antimalarial activity, plasmodial LDH; type: cell-based, Plasmodium falciparum; details: for IC50: Plasmodium falciparum, D6, 72 h, read-out: P. falciparum (D6) IC50
# P. falciparum (W2) = test: in vitro antimalarial activity, plasmodial LDH; type: cell-based, Plasmodium falciparum; details: for IC50: Plasmodium falciparum, W2, 72 h, read-out: P. falciparum (W2) IC50, CQ-resistant W2 strain, 72 h
# Summary of the method: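 P. falciparum-infected erythrocytes (2% parasitemia, 2% hematocrit) in RPMI 1640 with 10% human serum and 60 μg/mL amikacin. Exposed to test compound dilutions for 72 h at 37 °C under 90% N2/5% O2/5% CO2. LDH measured with Malstat reagent (30 min, room temperature), then NBT/PES for 1 h in the dark, stopped with 5% acetic acid, read at 650 nm. IC50 from dose-response curves.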
# [2] = system: P. berghei (sensitive strain); test: blood-schizontocidal activity against P. berghei infection in mice; type: in vivo, Plasmodium berghei; details: Swiss mice
# Summary of the method: (§1)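 Swiss mice of either sex (about 15–20 g, same age), six per group, inoculated intraperitoneally on day 0 with 1 × 10^7 infected erythrocytes from a donor mouse. Oral test compound at 100, 50, 25 or 10 mg/kg, CQ diphosphate (10 mg/kg/day × 4) or vehicle started 4 h later, on D0 to D+3. Giemsa tail-blood smears on D+4 and D+7. Curative: parasites eliminated, no relapse, all mice surviving to D+60.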
# [3] = system: multidrug-resistant P. yoelii nigeriensis; test: blood-schizontocidal activity against P. yoelii nigeriensis infection in mice; type: in vivo, Plasmodium yoelii nigeriensis; details: Swiss mice
# Summary of the method: as §1
# [4] = system: SK-MEL, KB, BT-549, SK-OV-3, VERO and LLC-PK1 cells; test: cytotoxicity, neutral red uptake assay; type: cell-based, mammalian; details: highest test concentration 4760 ng/mL
# Summary of the method: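 Cells seeded at 25 000/well and allowed 24 h to reach confluence. Test compound was then added and incubated 48 h. Viable cells were counted by a modified neutral red uptake method. The panel was four human cancer lines and two noncancerous mammalian kidney lines. Doxorubicin served as positive control and DMSO as negative control.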
# [5] = system: L. donovani promastigotes; test: in vitro antileishmanial activity, alamarBlue assay; type: cell-based, Leishmania donovani; details: 48 h
# C. albicans ATCC90028 = test: in vitro antifungal activity; type: cell-based, Candida albicans
# Summary of the method: (§2)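 Modified NCCLS broth method in Sabouraud dextrose. Inoculum set by OD630 to 1.5 × 10^3 CFU/mL. Test compound serially diluted in 20% DMSO/saline, duplicate wells, up to 20 μg/mL. Incubated 70–74 h at 35 °C; 530 nm read before and after. IC50 is 50% growth inhibition; MIC is no detectable growth. MFC from clear wells subcultured on agar. Amphotericin B control.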
# C. glabrata ATCC90030 = test: in vitro antifungal activity; type: cell-based, Candida glabrata
# Summary of the method: as §2
# C. krusei ATCC6258 = test: in vitro antifungal activity; type: cell-based, Candida krusei
# Summary of the method: as §2
# C. neoformans ATCC90113 = test: in vitro antifungal activity; type: cell-based, Cryptococcus neoformans
# Summary of the method: as §2
# A. fumigatus ATCC 90906 = test: in vitro antifungal activity; type: cell-based, Aspergillus fumigatus
# Summary of the method: as §2
# SA (ATCC29213) = test: in vitro antibacterial activity; type: cell-based; details: Staphylococcus aureus
# Summary of the method: (§3)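 Test compound serially diluted in 20% DMSO/saline and plated in duplicate, up to 20 μg/mL. Inoculum in cation-adjusted Mueller–Hinton broth, pH 7.3, set by OD630 to 5 × 10^5 CFU/mL. Incubated 16–20 h at 35 °C; 530 nm read before and after. IC50 is 50% growth inhibition; MIC is no detectable growth. MBC from clear wells subcultured on agar. Ciprofloxacin control.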
# MRSA (ATCC33591) = test: in vitro antibacterial activity; type: cell-based, methicillin-resistant Staphylococcus aureus
# Summary of the method: as §3
# [6] = system: M. intracellulare (ATCC23068); test: in vitro antibacterial activity, modified alamarBlue procedure; type: cell-based, Mycobacterium intracellulare
# Summary of the method: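 Modified alamarBlue microplate method. Test compound serially diluted in 20% DMSO/saline, duplicate wells, up to 20 μg/mL. Inoculum 2.0 × 10^6 CFU/mL in Middlebrook 7H9 with OADC, pH 7.3, containing 5% alamarBlue. Incubated 70–74 h at 37 °C, 10% CO2; fluorescence 544ex/590em read before and after. MIC: no blue-to-pink change. MBC by subculturing blue wells on agar. Ciprofloxacin control.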
# [7] = highest test concentration 20 μg/mL
# [8] = methicillin-resistant S. aureus, highest test concentration 20 μg/mL
smiles,measurement,setting,value
COc1cc(NC(C)CCCN)c2nc(C(C)(C)C)ccc2c1 (stereo not shown) [2-tert-butylprimaquine],in vitro antimalarial activity IC50,[1],0.039 µg/mL
"CCN(CC)CCCC(C)Nc1ccnc2cc(Cl)ccc12 (stereo not shown) [CQ, chloroquine, reference compound]",IC50,P. falciparum (D6),0.015 µg/mL
same,IC50,P. falciparum (W2),0.14 µg/mL
same,P. berghei blood-schizontocidal activity (mice cured/treated),"[2]; 10 mg/kg/day × 4, oral",active (2/6)
same,P. berghei blood-schizontocidal activity (mice cured/treated),"[2]; 25 mg/kg/day × 4, oral",curative (6/6)
same,P. berghei blood-schizontocidal activity (mice cured/treated),"[2]; 50 mg/kg/day × 4, oral",curative (6/6)
same,P. berghei blood-schizontocidal activity (mice cured/treated),"[2]; 100 mg/kg/day × 4, oral",curative (6/6)
same,P. yoelii nigeriensis blood-schizontocidal activity (mice cured/treated),"[3]; 25 mg/kg/day × 4, oral",inactive (0/6)
same,P. yoelii nigeriensis blood-schizontocidal activity (mice cured/treated),"[3]; 50 mg/kg/day × 4, oral",inactive (0/6)
same,P. yoelii nigeriensis blood-schizontocidal activity (mice cured/treated),"[3]; 100 mg/kg/day × 4, oral",inactive (0/6)
same,in vitro antimalarial activity IC50,[1],0.113 µg/mL
"CCCCCCCOc1c(OC)cc(NC(C)CCCN)c2nc(C(C)(C)C)ccc12 (stereo not shown) [compound 48, N^4-(2-tert-Butyl-5-(heptyloxy)-6-methoxyquinolin-8-yl)pentane-1,4-diamine]",IC50,P. falciparum (D6),0.05 µg/mL
same,IC50,P. falciparum (W2),0.037 µg/mL
same,cytotoxicity CTX,[4],"NC (NC, not cytotoxic up to 4760 ng/mL (4.76 μg/mL))"
same,P. berghei blood-schizontocidal activity (mice cured/treated),"[2]; 10 mg/kg/day × 4, oral",active (4/6)
same,P. berghei blood-schizontocidal activity (mice cured/treated),"[2]; 25 mg/kg/day × 4, oral",curative (6/6)
same,P. berghei blood-schizontocidal activity (mice cured/treated),"[2]; 50 mg/kg/day × 4, oral",curative (6/6)
same,P. berghei blood-schizontocidal activity (mice cured/treated),"[2]; 100 mg/kg/day × 4, oral",curative (6/6)
same,P. yoelii nigeriensis blood-schizontocidal activity (mice cured/treated),"[3]; 25 mg/kg/day × 4, oral",inactive (0/6)
same,P. yoelii nigeriensis blood-schizontocidal activity (mice cured/treated),"[3]; 50 mg/kg/day × 4, oral",active (3/6)
same,P. yoelii nigeriensis blood-schizontocidal activity (mice cured/treated),"[3]; 100 mg/kg/day × 4, oral",active (4/6)
same,IC50,"[5]; Leishmania donovani, read-out: L. donovani IC50, promastigotes, 48 h",5 µg/mL
same,IC90,"[5]; Leishmania donovani, read-out: L. donovani IC90, promastigotes, 48 h",> 40 µg/mL
same,C. albicans MFC,C. albicans ATCC90028,10.00 µg/mL
same,C. albicans MIC,C. albicans ATCC90028,10.00 µg/mL
same,IC50,"C. albicans ATCC90028; Candida albicans, ATCC90028, read-out: C. albicans IC50",4.93 µg/mL
same,MIC,"C. albicans ATCC90028; Candida albicans, ATCC90028, read-out: C. albicans MIC",10 µg/mL
same,C. glabrata MFC,C. glabrata ATCC90030,5.00 µg/mL
same,C. glabrata MIC,C. glabrata ATCC90030,5.00 µg/mL
same,C. krusei MFC,C. krusei ATCC6258,5.00 µg/mL
same,C. krusei MIC,C. krusei ATCC6258,5.00 µg/mL
same,IC50,"C. neoformans ATCC90113; Cryptococcus neoformans, ATCC90113, read-out: C. neoformans IC50",2.07 µg/mL
same,MFC,"C. neoformans ATCC90113; Cryptococcus neoformans, ATCC90113, read-out: C. neoformans MFC",2.5 µg/mL
same,MIC,"C. neoformans ATCC90113; Cryptococcus neoformans, ATCC90113, read-out: C. neoformans MIC",2.5 µg/mL
same,IC50,"A. fumigatus ATCC 90906; Aspergillus fumigatus, ATCC90906, read-out: A. fumigatus IC50",6 µg/mL
same,MFC,"A. fumigatus ATCC 90906; Aspergillus fumigatus, ATCC90906, read-out: A. fumigatus MFC",> 20 µg/mL
same,MIC,"A. fumigatus ATCC 90906; Aspergillus fumigatus, ATCC90906, read-out: A. fumigatus MIC",> 20 µg/mL
same,IC50,"SA (ATCC29213); ATCC29213, read-out: IC50 (concentration that affords 50% growth inhibition), SA",2.77 µg/mL
same,MBC,"SA (ATCC29213); ATCC29213, read-out: MBC (minimum bactericidal concentration), SA",20 µg/mL
same,MIC,"SA (ATCC29213); ATCC29213, read-out: MIC, SA",5 µg/mL
same,MIC,"MRSA (ATCC33591); Staphylococcus aureus, ATCC33591|MRSA, read-out: MIC, MRSA",5 µg/mL
same,IC50,"[6]; Mycobacterium intracellulare, ATCC23068, read-out: IC50 (concentration that affords 50% growth inhibition), M. intracellulare",3.72 µg/mL
same,MBC,"[6]; Mycobacterium intracellulare, ATCC23068, read-out: MBC (minimum bactericidal concentration), M. intracellulare",5 µg/mL
same,MIC,"[6]; Mycobacterium intracellulare, ATCC23068, read-out: MIC, M. intracellulare",5 µg/mL
"CCCCCCCCOc1c(OC)cc(NC(C)CCCNC(=O)C(N)CCCN)c2nc(C(C)(C)C)ccc12 (stereo not shown) [compound 118, 2,5-Diamino-N-(4-(2-tert-butyl-6-methoxy-5-(octyloxy)quinolin-8-lamino)pentyl)-pentanamide]",P. falciparum (D6) IC50,"P. falciparum (D6); CQ-sensitive D6 strain, 72 h","NA (NA, not active)"
same,P. falciparum (W2) IC50,"P. falciparum (W2); CQ-resistant W2 strain, 72 h","NA (NA, not active)"
same,cytotoxicity CTX,[4],"NC (NC, not cytotoxic up to 4760 ng/mL (4.76 μg/mL))"
same,L. donovani IC50,[5]; promastigotes,26.61 µg/mL
same,L. donovani IC90,[5]; promastigotes,37.9 µg/mL
same,C. albicans IC50,C. albicans ATCC90028,19.95 µg/mL
same,C. albicans MFC,C. albicans ATCC90028,>20 µg/mL
same,C. albicans MIC,C. albicans ATCC90028,>20 µg/mL
same,C. glabrata IC50,C. glabrata ATCC90030,8.05 µg/mL
same,C. glabrata MFC,C. glabrata ATCC90030,>20 µg/mL
same,C. glabrata MIC,C. glabrata ATCC90030,>20 µg/mL
same,C. krusei IC50,C. krusei ATCC6258,15.36 µg/mL
same,C. krusei MFC,C. krusei ATCC6258,>20 µg/mL
same,C. krusei MIC,C. krusei ATCC6258,>20 µg/mL
same,C. neoformans IC50,C. neoformans ATCC90113,4.93 µg/mL
same,C. neoformans MFC,C. neoformans ATCC90113,>20 µg/mL
same,C. neoformans MIC,C. neoformans ATCC90113,>20 µg/mL
same,A. fumigatus IC50,A. fumigatus ATCC 90906,"NA (NA, no activity at the highest test concentration of 20 μg/mL)"
same,A. fumigatus MFC,A. fumigatus ATCC 90906,"NA (NA, no activity at the highest test concentration of 20 μg/mL)"
same,A. fumigatus MIC,A. fumigatus ATCC 90906,"NA (NA, no activity at the highest test concentration of 20 μg/mL)"
same,"IC50 (concentration that affords 50% growth inhibition), SA",SA (ATCC29213); [7],"NA (NA, no activity at the highest test concentration of 20 μg/mL)"
same,"MBC (minimum bactericidal concentration), SA",SA (ATCC29213); [7],"NA (NA, no activity at the highest test concentration of 20 μg/mL)"
same,"MIC, SA",SA (ATCC29213); [7],"NA (NA, no activity at the highest test concentration of 20 μg/mL)"
same,"IC50 (concentration that affords 50% growth inhibition), MRSA",MRSA (ATCC33591); [8],"NA (NA, no activity at the highest test concentration of 20 μg/mL)"
same,"MBC (minimum bactericidal concentration), MRSA",MRSA (ATCC33591); [8],"NA (NA, no activity at the highest test concentration of 20 μg/mL)"
same,"MIC, MRSA",MRSA (ATCC33591); [8],"NA (NA, no activity at the highest test concentration of 20 μg/mL)"
same,"IC50 (concentration that affords 50% growth inhibition), M. intracellulare",[6]; [7],7.71 µg/mL
same,"MBC (minimum bactericidal concentration), M. intracellulare",[6]; [7],>20 µg/mL
same,"MIC, M. intracellulare",[6]; [7],>20 µg/mL
